{"data": "Measured values from different studies"}
{"SMILES": "CCc1nc2c(C)cc(N3CCN(CC(=O)N4CC(O)C4)CC3)cn2c1N(C)c1nc(-c2ccc(F)cc2)c(C#N)s1", "system": "human, plasma", "setting": "oral, 1500 mg, single dose, fed, healthy volunteers", "endpoint": "Cmax", "result": "19000 ng/mL"}
{"SMILES": "C[C@H]1O[C@@H](O[C@H]2[C@@H](O)C[C@H](O[C@H]3[C@@H](O)C[C@H](O[C@H]4CC[C@@]5(C)[C@H](CC[C@@H]6[C@@H]5C[C@@H](O)[C@]5(C)[C@@H](C7=CC(=O)OC7)CC[C@]65O)C4)O[C@@H]3C)O[C@@H]2C)C[C@H](O)[C@@H]1O", "system": "Caco-2", "setting": "5 µM, 1 h", "endpoint": "efflux ratio", "result": 6.6}
{"SMILES": "CC(C)(C)c1ccc(O)c(CN(Cc2cc(C(C)(C)C)ccc2O)C2CCC(NC(N)=O)CC2)c1 (stereo not drawn)", "system": "male C57BL/6 mouse, brain", "setting": "intraperitoneal, 5 mg/kg, single dose", "endpoint": "Tmax", "result": "30 min"}
{"SMILES": "CC(C)n1cc(C#N)c2cc(-n3cc(C(=O)O)cn3)ccc21", "system": "human, plasma", "setting": "oral, 10 mg, single dose, fasted, healthy volunteers", "endpoint": "Cmax", "result": "313 ng/mL"}
{"SMILES": "COc1cc(C(=O)NC2CCN(C)CC2)c(F)cc1Nc1ncc(C(F)(F)F)c(Oc2cccc3c2C(=O)N(C)C3)n1", "system": "human, plasma", "setting": "oral, 200 mg, multiple doses, once daily, steady state, patients", "endpoint": "Cmax", "result": "2580 nM"}
{"SMILES": "CC(C)(O)c1cn(-c2ccc(-c3cccc(S(C)(=O)=O)c3)cc2)c(C(C)(C)c2ccccc2Cl)n1", "system": "male cynomolgus monkey, plasma", "setting": "intravenous, 1 mg/kg, single dose", "endpoint": "Vd", "result": "1.3 L/kg"}
{"SMILES": "Nc1cc(N2CCCCC2)nc(N)[n+]1[O-]", "system": "Caco-2", "setting": "10 µM, 2 h, pH 7.4", "endpoint": "efflux ratio", "result": 1.72}
{"SMILES": "CO[C@H]1CC[C@H](N2C(=O)CNc3ncc(-c4ccc(C(C)(C)O)nc4)nc32)CC1", "system": "human, plasma", "setting": "oral, 15 mg, multiple doses, patients", "endpoint": "Cmax", "result": "92 ng/mL"}
{"SMILES": "CC(C)(O)c1cn(-c2ccc(-c3cc(F)c(CO)c(S(C)(=O)=O)c3)cc2F)c(C(C)(C)c2c(Cl)cccc2Cl)n1", "system": "male cynomolgus monkey, plasma", "setting": "intravenous, 1 mg/kg, single dose", "endpoint": "Vd", "result": "2.9 L/kg"}
